Test results as given in ChEMBL document CHEMBL4428120, “In silico and in vitro methods to identify ebola virus VP35-dsRNA inhibitors” (Bioorg Med Chem, 2016).
Calls of active or inactive are those of the source. No cut-off for these calls is given here.

Tests used:
Ebolavirus [1] = assay: (§1) Inhibition of fluorescent dsRNA probe binding to N-terminal His-tagged recombinant Ebola virus VP35 interferon inhibitory domain at 200 uM pre-incubated for 5 mins before dsRNA addition and measured after 5 mins by ethidium bromide displacement based EMSA method relative to control
Outline: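 Recombinant VP35 IID was expressed in E. coli BL-21 and purified on Ni-NTA. It was 400 nM before probe addition, in 10 mM Tris-HCl pH 7.5, 10 mM NaCl, 10% glycerol, with 200 μM compound for 5 min. An equal volume of 60 nM Cy5.5-labelled 10-bp dsRNA was added, then 5 min at room temperature and then on ice. Run on 1% agarose in chilled TAE; infrared scan.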

Ebolavirus [2] = assay: as §1, with “domain assessed as normalized intensity for DNA binding” for “domain”; parameters: scale not given: the % may be the effect or the level left
RNA = assay: Binding affinity to RNA (unknown origin) assessed as inhibition of fluorescent dsRNA probe binding to DNA at 200 uM at 200 uM pre-incubated for 5 mins before dsRNA addition and measured after 5 mins by ethidium bromide displacement based EMSA method relative to control; assay type: nucleic-acid assay
DNA = assay: Binding affinity to DNA (unknown origin) assessed as inhibition of fluorescent dsRNA probe binding to DNA at 200 uM at 200 uM pre-incubated for 5 mins before dsRNA addition and measured after 5 mins by ethidium bromide displacement based EMSA method relative to control; assay type: nucleic-acid assay
Ebolavirus [3] = assay: (§2) Inhibition of fluorescent dsRNA probe binding to N-terminal His-tagged recombinant Ebola virus VP35 interferon inhibitory domain pre-incubated for 5 mins before dsRNA addition and measured after 5 mins by ethidium bromide displacement based EMSA method relative to control
Outline: (§3)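 EMSA: Ni-NTA-purified recombinant VP35 IID was 400 nM before probe addition, in Tris-HCl pH 7.5/NaCl/10% glycerol buffer. Compound was diluted twofold serially from 200 μM and incubated 5 min. An equal volume of 60 nM Cy5.5-dsRNA probe was added, then 5 min at room temperature and then on ice. Agarose gel, infrared scan; IC50 taken from the dose-response.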

[4] = as §2; parameters: species or system Ebolavirus; outline: as §3

c1coc(CNCNCc2ccco2)c1
inhibition (Ebolavirus [1]): inactive
Activity (Ebolavirus [2]): 45 to 98.4%
Activity (RNA): inactive
Activity (DNA): inactive

COC1=C/C(=C/C=C(\NNC(=S)NN)c2sc(NNC(C)=O)nc2C)C=CC1=O
Activity (Ebolavirus [2]): 81.5%
Activity (RNA): inactive
Activity (DNA): inactive
inhibition (Ebolavirus [3]): Dose-dependent effect
IC50 [4]: 20 µM

O=C(OCCCCOC(=O)N1C(=O)c2ccccc2C1=O)N1C(=O)c2ccccc2C1=O
inhibition (Ebolavirus [1]): > 50%
Activity (Ebolavirus [2]): 46.8 to 78.5%
Activity (RNA): Active
Activity (DNA): Active

Cc1nc(-n2nc(-c3ccccc3)cc2-c2ccccc2)sc1C(=O)/C=C/c1ccc([N+](=O)[O-])cc1
Activity (Ebolavirus [2]): 76.3%
Activity (RNA): inactive
Activity (DNA): inactive

CCOC(=O)NC(NC(=O)OCC)c1ccc(C(NC(=O)OCC)NC(=O)OCC)cc1
inhibition (Ebolavirus [1]): > 50%
Activity (Ebolavirus [2]): 79.6 to 108%
Activity (RNA): inactive
Activity (DNA): inactive

NC(=O)NC(NC(=O)NC(NC(N)=O)c1ccco1)c1ccco1 (stereo not drawn)
inhibition (Ebolavirus [1]): > 50%
Activity (Ebolavirus [2]): 98.1 to 116%
Activity (RNA): inactive
Activity (DNA): inactive
IC50 [4]: 4 µM

Nc1nnc2nc(CC(=O)c3cccc([N+](=O)[O-])c3)c(CC(=O)c3cccc([N+](=O)[O-])c3)nn12
Activity (Ebolavirus [2]): 60.7 to 88.8%
Activity (RNA): inactive
Activity (DNA): inactive

CCOc1ccccc1C(SCC(=O)O)SCC(=O)O
inhibition (Ebolavirus [1]): > 50%
Activity (Ebolavirus [2]): 92 to 107%
Activity (RNA): inactive
Activity (DNA): inactive

CNCc1ccco1
inhibition (Ebolavirus [1]): inactive
Activity (Ebolavirus [2]): 110 to 117%
Activity (RNA): inactive
Activity (DNA): inactive

CN1CCN(CCSC(=O)C(Cl)(c2ccccc2)C2CCCC2)CC1 (stereo not drawn)
inhibition (Ebolavirus [1]): > 50%
Activity (Ebolavirus [2]): 72.3 to 91.8%
Activity (RNA): inactive
Activity (DNA): inactive

CCC(=O)NNC(/C=C/c1cccc(O)c1)=C1/S/C(=N\c2ccc(C)cc2[N+](=O)[O-])N=C1C
Activity (Ebolavirus [2]): 73.8 to 92.7%
Activity (RNA): inactive
Activity (DNA): inactive
